Values after ≈ are worked out from the molar mass of the structure shown.
Key:
[1] = biological target: T1, Poly [ADP-ribose] polymerase tankyrase-2 (Homo sapiens, UniProt Q9H2K2); experiment: Binding affinity to 6His-tagged TNKS2 PARP domain (947 to 1162) (unknown origin) expressed in Escherichia coli BL21(DE3) by surface plasmon resonance analysis
T1 sequence (Q9H2K2 whole entry): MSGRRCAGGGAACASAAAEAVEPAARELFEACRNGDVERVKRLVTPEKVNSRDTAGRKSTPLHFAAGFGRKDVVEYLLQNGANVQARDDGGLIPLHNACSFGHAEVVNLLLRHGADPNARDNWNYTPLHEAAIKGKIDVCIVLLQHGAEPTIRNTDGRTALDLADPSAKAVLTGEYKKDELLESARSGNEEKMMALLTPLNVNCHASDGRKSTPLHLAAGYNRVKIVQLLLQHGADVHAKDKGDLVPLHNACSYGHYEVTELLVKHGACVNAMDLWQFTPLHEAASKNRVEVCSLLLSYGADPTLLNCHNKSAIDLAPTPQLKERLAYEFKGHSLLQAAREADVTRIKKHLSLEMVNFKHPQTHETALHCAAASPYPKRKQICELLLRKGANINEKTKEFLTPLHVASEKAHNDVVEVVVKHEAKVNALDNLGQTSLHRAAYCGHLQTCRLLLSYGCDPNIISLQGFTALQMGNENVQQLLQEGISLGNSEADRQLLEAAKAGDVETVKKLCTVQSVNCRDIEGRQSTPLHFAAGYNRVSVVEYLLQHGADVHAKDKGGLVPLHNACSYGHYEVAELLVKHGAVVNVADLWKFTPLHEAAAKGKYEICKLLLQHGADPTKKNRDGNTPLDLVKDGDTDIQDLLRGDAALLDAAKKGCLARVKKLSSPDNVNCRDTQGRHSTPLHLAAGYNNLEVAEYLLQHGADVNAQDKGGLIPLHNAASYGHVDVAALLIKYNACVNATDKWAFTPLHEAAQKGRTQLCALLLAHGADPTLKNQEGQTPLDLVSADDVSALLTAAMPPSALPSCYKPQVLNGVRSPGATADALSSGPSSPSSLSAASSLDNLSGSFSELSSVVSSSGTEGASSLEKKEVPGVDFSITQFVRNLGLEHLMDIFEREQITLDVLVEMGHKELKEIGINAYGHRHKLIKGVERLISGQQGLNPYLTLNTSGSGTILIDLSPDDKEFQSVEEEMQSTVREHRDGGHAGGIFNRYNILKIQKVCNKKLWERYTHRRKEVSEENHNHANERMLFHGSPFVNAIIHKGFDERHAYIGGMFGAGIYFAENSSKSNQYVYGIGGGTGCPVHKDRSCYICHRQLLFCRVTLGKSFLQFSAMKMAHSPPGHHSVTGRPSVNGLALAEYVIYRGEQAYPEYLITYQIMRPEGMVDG
In short: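 SPR on a Biacore instrument. Running buffer: 20 mM PBS pH 7.4, 0.05% Tween20, 2% DMSO. His-tagged TNKS2 (20 μg/mL in 20 mM PBS pH 7.4) was capture-coupled at 10 μL/min onto a Ni²⁺/NHS doubly preactivated NTA chip, to a target of 5000 RU.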

[2] = biological target: T2, Poly [ADP-ribose] polymerase tankyrase-2 (Homo sapiens) (UniProt Q9H2K2); experiment: Binding affinity to TNKS2 PARP domain (947 to 1162) (unknown origin) expressed in Escherichia coli BL21(DE3) assessed as thermal stabilization at 125 uM by differential scanning flourimetric analysis
T2 sequence (whole entry): T1 sequence (Q9H2K2 whole entry)
In short: (§1)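 DSF dose−response. TNKS2 at 0.2 mg/mL with SYPRO Orange (5×). Compounds were serially diluted in 100% DMSO at 50× the assay concentration. Chymotrypsin (1/100 TNKS2 mass equivalents) was added to the protein–dye mix just before the run. Scanned 25−80 °C at about 2 °C/min, ex 490/em 575 nm, and Tm shift was taken against the DMSO control.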

[3] = biological target: T1, Poly [ADP-ribose] polymerase tankyrase-2; experiment: Inhibition of auto-PARsylation of GST-tagged TNKS2 PARP domain (947 to 1162) (unknown origin) expressed in Escherichia coli BL21(DE3) after 2 hrs by LC/MS analysis
[4] = Thermodynamic solubility of the compound in pION buffer at 500 uM after 18 hrs at pH 4.0 by UV-spectrophotometric analysis; format: physicochemical; conditions: read-out: Therm_solubility
In short: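 A 50 mM DMSO stock was diluted into pH 4.0 pION buffer (final 500 μM test compound) and incubated sealed for 18 h. Samples were vacuum filtered, discarding the first filtrate used to wet the filter. Filtrate was mixed 1:1 with 1-propanol for UV read-out.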

[5] = biological target: T2, Poly [ADP-ribose] polymerase tankyrase-2 (Homo sapiens); experiment: Binding affinity to TNKS2 PARP domain (947 to 1162) (unknown origin) expressed in Escherichia coli BL21(DE3) assessed as thermal stabilization at 1 mM by differential scanning flourimetric analysis
In short: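 Fragment screen by DSF. TNKS2 at 0.2 mg/mL with SYPRO Orange (5×). Compound added from 50 mM DMSO stocks, giving final 1 mM and 2% DMSO; DMSO controls on each plate. Scanned 25−80 °C at about 2 °C/min, fluorescence ex 490/em 575 nm. Curves inspected visually; Tm fitted to sigmoidal transitions.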

[6] = biological target: T2, Poly [ADP-ribose] polymerase tankyrase-2 (Homo sapiens); experiment: Binding affinity to TNKS2 PARP domain (947 to 1162) (unknown origin) expressed in Escherichia coli BL21(DE3) assessed as thermal stabilization by differential scanning flourimetric analysis; in short: as §1
[7] = biological target: T3, Protein mono-ADP-ribosyltransferase TIPARP (Homo sapiens) (UniProt Q7Z3E1); experiment: Inhibition of PARP7 (unknown origin) at 10 uM relative to control
T3 sequence (whole entry): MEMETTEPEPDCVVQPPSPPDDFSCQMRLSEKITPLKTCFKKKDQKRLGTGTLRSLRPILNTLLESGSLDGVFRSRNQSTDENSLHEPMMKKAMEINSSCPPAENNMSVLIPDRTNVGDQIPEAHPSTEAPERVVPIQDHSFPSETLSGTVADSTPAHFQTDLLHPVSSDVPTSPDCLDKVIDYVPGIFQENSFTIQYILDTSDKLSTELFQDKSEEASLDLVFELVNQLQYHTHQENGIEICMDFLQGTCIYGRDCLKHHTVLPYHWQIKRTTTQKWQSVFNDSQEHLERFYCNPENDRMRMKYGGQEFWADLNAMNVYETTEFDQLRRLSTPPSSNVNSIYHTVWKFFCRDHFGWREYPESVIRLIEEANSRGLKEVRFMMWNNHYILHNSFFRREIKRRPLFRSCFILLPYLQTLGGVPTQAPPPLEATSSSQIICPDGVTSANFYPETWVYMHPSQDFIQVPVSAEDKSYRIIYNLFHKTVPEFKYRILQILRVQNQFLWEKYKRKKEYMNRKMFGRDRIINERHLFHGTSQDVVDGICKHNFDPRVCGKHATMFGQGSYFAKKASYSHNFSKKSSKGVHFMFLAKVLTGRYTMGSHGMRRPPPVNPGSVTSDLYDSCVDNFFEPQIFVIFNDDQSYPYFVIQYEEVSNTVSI

[8] = biological target: T4, Protein mono-ADP-ribosyltransferase PARP11 (Homo sapiens) (UniProt Q9NR21); experiment: Inhibition of PARP11 (unknown origin) at 10 uM relative to control
T4 sequence (whole entry): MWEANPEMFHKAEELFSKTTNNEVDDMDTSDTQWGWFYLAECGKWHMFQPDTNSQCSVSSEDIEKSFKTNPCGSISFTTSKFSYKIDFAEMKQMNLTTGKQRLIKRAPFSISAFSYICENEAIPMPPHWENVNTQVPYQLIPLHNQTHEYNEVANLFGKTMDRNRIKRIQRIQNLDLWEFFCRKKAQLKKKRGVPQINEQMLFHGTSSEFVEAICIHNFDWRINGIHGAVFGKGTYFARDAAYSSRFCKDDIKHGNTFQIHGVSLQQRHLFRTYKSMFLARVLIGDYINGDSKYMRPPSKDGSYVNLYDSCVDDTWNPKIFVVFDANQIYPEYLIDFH

[9] = biological target: Protein mono-ADP-ribosyltransferase PARP6 (Homo sapiens, UniProt Q2NL67); experiment: Inhibition of PARP6 (unknown origin)
Protein mono-ADP-ribosyltransferase PARP6, sequence (Q2NL67 whole entry): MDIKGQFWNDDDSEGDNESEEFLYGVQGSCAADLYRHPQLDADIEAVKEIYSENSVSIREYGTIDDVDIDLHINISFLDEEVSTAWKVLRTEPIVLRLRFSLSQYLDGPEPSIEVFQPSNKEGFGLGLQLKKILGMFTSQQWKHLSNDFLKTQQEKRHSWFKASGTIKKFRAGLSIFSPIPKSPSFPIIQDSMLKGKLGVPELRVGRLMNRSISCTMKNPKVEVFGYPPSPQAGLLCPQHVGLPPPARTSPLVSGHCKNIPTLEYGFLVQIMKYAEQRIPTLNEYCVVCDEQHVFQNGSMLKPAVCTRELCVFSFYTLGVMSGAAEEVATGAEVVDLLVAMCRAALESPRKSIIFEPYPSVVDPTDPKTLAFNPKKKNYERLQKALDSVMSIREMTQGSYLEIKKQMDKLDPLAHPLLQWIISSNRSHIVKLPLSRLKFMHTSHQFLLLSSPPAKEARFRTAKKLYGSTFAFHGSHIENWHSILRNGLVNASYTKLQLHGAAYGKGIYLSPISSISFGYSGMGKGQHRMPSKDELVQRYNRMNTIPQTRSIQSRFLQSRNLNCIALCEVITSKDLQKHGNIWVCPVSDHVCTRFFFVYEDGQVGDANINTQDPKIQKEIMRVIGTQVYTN

Structure (SMILES)	Kd [1]	ΔTm [2]	IC50 [3]	other results
Cc1cc(=O)[nH]c2cc(-c3ccccc3)ccc12	900 nM	3.2 °C	180 nM	solubility thermodynamic at 18 h, 500 µM [4]: 0.65 µg/mL (≈ 2.76 µM)
Cc1cc(=O)[nH]c2cc(-c3ccc(C(=O)O)cc3Cl)ccc12		7.4 °C	21 nM	solubility thermodynamic at 18 h, 500 µM [4]: 4.3 µg/mL (≈ 13.7 µM)
Cc1cc(=O)[nH]c2cc(-c3ccc(N)cc3Cl)ccc12	39 nM	9.4 °C	39 nM	
Cc1cc(=O)[nH]c2cc(-c3ccc(F)cc3)ccc12		3.1 °C	310 nM	
Cc1cc(=O)[nH]c2ccccc12			12000 nM	ΔTm [5]: 1.1 °C
Oc1ccc2ccccc2n1			> 20000 nM	
O=c1[nH]nc(Cl)c2ccccc12				ΔTm [5]: 1.3 °C; Activity [6]: Dose-dependent effect
Cc1cc(=O)[nH]c2cc(-c3ccc(C(=O)NCCN4CCOCC4)cc3Cl)ccc12	18 nM	9.9 °C	22 nM	solubility thermodynamic at 18 h, 500 µM [4]: 42.6 µg/mL (≈ 100 µM)
COc1ccccc1-c1ccc2c(C)cc(=O)[nH]c2c1		1.5 °C	1370 nM	
O=C(c1cc(Cc2n[nH]c(=O)c3ccccc23)ccc1F)N1CCN(C(=O)C2CC2)CC1				inhibition [7]: 84%; inhibition [8]: 72%
Oc1nc(-c2ccc(C(F)(F)F)cc2)nc2c1CSCC2				IC50 [9]: > 10000 nM
COCCNC(=O)c1ccc(-c2ccc3c(C)cc(=O)[nH]c3c2)c(Cl)c1	16 nM	10.1 °C	9 nM	
Cc1cc(=O)[nH]c2ccc(-c3ccccc3)cc12		0.6 °C	> 20000 nM	
Cc1cc(=O)[nH]c2cc(-c3cccc(F)c3)ccc12		4.4 °C	150 nM	
Cc1cc(=O)[nH]c2cc(-c3ccccc3Cl)ccc12	57 nM	6.3 °C	9 nM	solubility thermodynamic at 18 h, 500 µM [4]: < 0.1 µg/mL

From ChEMBL document CHEMBL2380224, “Fragment-based ligand design of novel potent inhibitors of tankyrases” (J Med Chem, 2013)
